Screens deposited in PubChem by several laboratories.
In the library only some 1.1% were active in any assay of this set; here they are far more common.
Rin1 Abl inh = blocks binding of human Rin1 to Abl. 0.4% of 360,000 active. TR-FRET Rin1/Abl binding, biochemical. AID 588664. inhibition, % at 7.35 µM. P00519+Q13671; in the data active = inhibition above about 5%, passing the limit was not always enough
CAL PDZ FP-1 = blocks peptide binding to human CAL PDZ domain; AID 504414; inhibition, % at 20 µM; purified CAL PDZ, TMR-peptide fluorescence polarization, 1 h; 0.02% of 330,000 active;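 active = highest replicate inhibition of at least 40%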;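 also: plate controls were DMSO neutral control wells for no effect and unlabeled competitor peptide control wells for full effect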
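Read-out basis: mP drop reported as inhibition | Assay system: Tagged CAL PDZ protein CerCALP, purified | Benchmarks: Unlabelled peptide for full inhibition, DMSO wells as neutral | Schedule: 1 h incubation at room temperature before polarization reading | Buffer or medium: Sodium phosphate/NaCl buffer pH 7.4 with TCEP, IgG, Thesit | Doses: Single point, 20 µM | Measured by: Fluorescence polarization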
ERAP1 inh = blocks human ERAP1 aminopeptidase activity | Q9NZ08 | recombinant ERAP1, Leu-AMC fluorescence, 60 min | inhibition, % at 10.7 µM | 0.15% of 340,000 active;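 active = mean replicate inhibition of at least 30%, or all replicates individually reaching that 30% level; inactive = mean below 30% and not every replicate reaching it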;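 also: 0% = neutral control wells and 100% = L-leucinethiol positive control wells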
PDI inh = PDI (human) enzyme inhibition; PDI insulin aggregation turbidity, A650, 90 min; inhibition, % at 10 µM; AID 588391; 0.052% of 350,000 active;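 active = mean inhibition across replicates of 30% or more, whatever share of single replicates reach that level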
CAL PDZ FP-2 = CAL PDZ (human) peptide binding inhibition; AID 602252; purified CAL PDZ, TMR-peptide fluorescence polarization, 1 h; inhibition, % at 24.9 µM; 0.92% of 300,000 active;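 active = mean inhibition of at least 30% with at least half of replicates also reaching 30%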;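 also: 0% = DMSO neutral control and 100% = excess unlabeled competitor peptide PRC23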
ERp5 block = inhibitors of human ERp5 | Q15084 | ERp5 insulin aggregation, absorbance 650 nm, 90 min | inhibition, % at 9.99 µM | 0.05% of 350,000 active | AID 651711;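 active = mean replicate inhibition above about 25%, with every replicate also reaching it, limit read from the data, passing the limit was not always enough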
Numbers without * were called inactive; x = no result given; + = active, no number.

SMILES | Rin1 Abl inh | CAL PDZ FP-1 | ERAP1 inh | PDI inh | CAL PDZ FP-2 | ERp5 block
Cc1cc(C)cc(C(=O)NCC(=O)OCC(=O)c2c(N)n(C)c(=O)n(C)c2=O)c1 | -1 | -1 | 0 | -4 | 12 | -2
Oc1cc2c(cc1O)[C@H]1c3ccc(O)c(O)c3OC[C@@]1(O)C2 | 31* | 0 | 22 | 3 | x | -5
O=C(O)Cn1c(-c2ccccc2)cc2ccccc21 | -1 | 0 | 0 | -7 | 62* | 2
C[C@@H]1CN([C@@H](C)CO)C(=O)c2cccc(NC(=O)c3cnccn3)c2O[C@H]1CN(C)Cc1ccc(Cl)c(Cl)c1 | x | x | 32* | x | x | -5
O=C(CNC(=O)c1ccccc1Cl)N/N=C/c1ccc2c(c1)OCO2 | 0 | -2 | 0 | 19 | 96* | -1
CN(C)CC1CC/C(=C\c2ccc(O)cc2)C1=O (centres undefined) | 2 | 0 | 2 | 87* | 12 | -1
COc1ccccc1N1CN(S(=O)(=O)c2ccc(C)cc2)c2nc3ccccc3nc21 | 3 | 0 | 0 | -10 | 110* | 4
CNC(=O)N(O)C1N(C)C(=O)N(CC(=O)OC)C1(C)C (centres undefined) | 0 | -1 | x | 17 | 0 | x
C[C@@H]1CCCCO[C@H](CN(C)S(C)(=O)=O)[C@H](C)CN([C@@H](C)CO)C(=O)c2cc(NC(=O)Nc3ccc4c(c3)OCO4)ccc2O1 | x | x | -3 | x | x | -1
C[C@@H]1CN([C@@H](C)CO)C(=O)c2c(c3ccccc3n2C)-c2ccccc2CO[C@@H]1CN(C)Cc1ccccc1C(F)(F)F | x | x | -7 | x | x | 1
Cc1cc(C)c2c(CN3CCCCC3)cc(=O)oc2c1 | 4 | -1 | 0 | -4 | 2 | 2
COC(=O)Nc1ccc(S(=O)(=O)N2CCCCC2C(=O)O)cc1 (centres undefined) | 1 | -1 | -4 | 2 | 73* | 1
COc1ccc(/C=N/n2cnnc2)cc1Cn1nc(C)c([N+](=O)[O-])c1C | 5 | -1 | 10 | 8 | -4 | -4
c1ccc(-c2ccc(-c3ccccn3)s2)nc1 | -3 | -1 | -2 | 2 | 41* | -2
CCc1cccc(C)c1NC(=O)c1cc(=O)[nH]c2ccc(S(=O)(=O)N3CCOCC3)cc12 | 1 | -2 | 95* | -15 | -2 | 1
CC(C)(C)c1cc(N2CCOCC2)n2ncc(-c3ccccc3)c2n1 | -1 | -10 | 32* | -2 | -10 | -5
C[C@@H]1CCCCO[C@@H](CN(C)C(=O)Cc2ccccc2)[C@H](C)CN([C@H](C)CO)C(=O)c2cc(NC(=O)c3ccncc3)ccc2O1 | x | x | -1 | x | x | 2
Oc1ccc(/C=N/Nc2nccnc2Cl)c(O)c1 | 1 | -1 | x | -6 | -5 | x
C[C@@H]1CN([C@H](C)CO)C(=O)c2cc(NC(=O)CCCN(C)C)ccc2O[C@@H](C)CCCCO[C@@H]1CN(C)Cc1ccc(C(F)(F)F)cc1 | x | x | -1 | x | x | 3
Cc1cc(NC(=O)CSc2ccc(-c3cccc([N+](=O)[O-])c3)nn2)no1 | -5 | 0 | 1 | 1 | 56* | 6
Cc1cc(C(=O)NCC2COc3ccccc3O2)c2ccccc2n1 (centres undefined) | -2 | -2 | -1 | -1 | 62* | -2
CC(C)CNC(=O)NC(=O)COC(=O)COc1ccc(Cl)cc1Cl | 0 | -1 | x | -7 | 45* | -4
CCC(=O)Nc1c(C#N)c2nc3ccccc3nc2n1-c1ccc(C)cc1 | 1 | -2 | -18 | 14 | -1 | 0
CC#CC[N+](C)(CC#CC)CC(=O)c1ccccc1 | 0 | 1 | -3 | -2 | 58* | 4
Cc1ccc(S(=O)(=O)NC(CC(C)C)C(=O)N2CCOCCOCCOCC2)cc1 (centres undefined) | 0 | -2 | 2 | 12 | 0 | 1
CCCN1[C@@H]2c3cccc(=O)n3C[C@H]1[C@H](CO)[C@H]2C(=O)N1CCCCC1 | x | x | 4 | x | x | -1
COc1cccc(S(=O)(=O)N[C@@H]2C=C[C@@H](CC(=O)NC3Cc4ccccc4C3)O[C@H]2CO)c1 | x | x | -3 | x | x | 3
C[C@@H]1CN([C@H](C)CO)S(=O)(=O)c2ccc(-c3ccc(C(=O)N(C)C)cc3)cc2O[C@@H]1CN(C)C(=O)C1CCC1 | x | x | -3 | x | x | 11
O=C(Nc1ccc2[nH]c(=O)[nH]c2c1)c1cc(F)c(F)cc1Cl | -2 | 0 | x | 3 | 55* | -2
